# Assay: Induction of cardiomyogenesis in mouse ESC transfected with alphaMHC-eGFP at 3 uM treated on day 2 to 4 followed by cell reseeding in normal growth media on day 6 and 8 measured on day 12 by alpha-Actinin Alexa568-based immunohistochemical analysis relative to vehicle-treated control
# Assay type: functional, Embryonic stem cell
# In short: (§1)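 αMHC-eGFP mESCs dosed at 3 or 6 μM on days 2 and 4, then fixed at day 10 or 12 in 4% paraformaldehyde for 40 min at room temperature. Cells were permeabilized and blocked 30 min in PBS with 10% horse serum and 0.2% Triton X-100. Staining used mouse anti-α-actinin (1:200, 60 min) then donkey anti-mouse Alexa568 (1:400, with DAPI, 60 min). Integrated Alexa568 intensity was reported relative to DMSO vehicle.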
row,SMILES,fold change (FC)
1,Cc1nnc(Nc2ccc3c(c2)ncn3-c2ccccc2)c2ccccc12,10

# Assay: Induction of cardiomyogenesis in mouse ESC transfected with alphaMHC-eGFP at 6 uM treated on day 2 to 4 followed by cell reseeding in normal growth media on day 6 and 8 measured on day 12 by alpha-Actinin Alexa568-based immunohistochemical analysis relative to vehicle-treated control
# Assay type: functional, Embryonic stem cell
# In short: as §1
row,SMILES,fold change (FC)
1,Cc1nnc(Nc2ccc3c(c2)ncn3-c2ccccc2)c2ccccc12,20

# Assay: Induction of cardiomyogenesis in mouse ESC transfected with alpha-MHC at 6 uM treated on day 2 to 4 followed by cell reseeding in normal growth media on day 6, 8 measured on day 12 by GFP reporter gene assay relative to vehicle-treated control
# Assay type: functional, Embryonic stem cell
# In short: (§2)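 αMHC-eGFP mESCs seeded in growth media without LIF, dosed at 3 or 6 μM on days 2 and 4, and fed growth media on days 6 and 8. Cultures were then fixed in 4% paraformaldehyde. Integrated intensity of αMHC-eGFP fluorescence was measured by automated imaging as fold increase over DMSO vehicle. nsRED autofluorescence was subtracted.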
row,SMILES,fold change (FC)
1,Cc1nnc(Nc2ccc3c(c2)ncn3-c2ccccc2)c2ccccc12,20

# Assay: Induction of cardiomyogenesis in mouse ESC transfected with alpha-MHC at 0.78 to 12.5 uM treated on day 2 to 4 followed by cell reseeding in normal growth media on day 6, 8 measured on day 10 by GFP reporter gene assay relative to vehicle-treated control
# Assay type: functional, Embryonic stem cell
# In short: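 mESCs stably carrying αMHC-promoter eGFP, expanded feeder-free with LIF on poly-D-lysine (5 passages), then seeded about 1000 cells/well on gelatin in growth media without LIF. From day 2, compound added in equal volume of media at 2× final (0.78–12.5 μM; 50 mM DMSO stocks). Cultures kept at 37 °C, 5% CO2, fixed in paraformaldehyde on day 9 or 10 and DAPI-stained. αMHC-eGFP fluorescence imaged automatically and expressed as fold-change over DMSO-treated cells.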
row,SMILES,fold change (FC)
1,c1ccc(-n2cnc3cc(NCc4cccs4)ccc32)cc1,0.75
2,c1ccc(-n2cnc3cc(NCc4ccco4)ccc32)cc1,2.2
3,Cc1nnc(Nc2ccc3c(c2)ncn3C)c2ccccc12,1.6
4,Nc1ccc2c(c1)ncn2-c1ccccc1,3
5,CC(=O)Nc1ccc2c(c1)ncn2-c1ccccc1,1.2
6,Cc1nnc(Nc2ccc3c(c2)nc(N)n3-c2ccccc2)c2ccccc12,2.1
7,Cc1nnc(Nc2ccc3c(c2)ncn3-c2ccccc2)c2ccccc12,9.6
8,COc1ccccc1-n1cnc2cc(Nc3nnc(C)c4ccccc34)ccc21,4.3
9,COc1cccc(-n2cnc3cc(Nc4nnc(C)c5ccccc45)ccc32)c1,18.6
10,CCCc1ccc(-n2cnc3cc(Nc4nnc(C)c5ccccc45)ccc32)cc1,0.7
11,Cc1nnc(Nc2ccc3c(c2)ncn3-c2cccc(C(F)(F)F)c2)c2ccccc12,0.5
12,Cc1nnc(Nc2ccc3c(c2)ncn3-c2ccccc2C(C)C)c2ccccc12,4.4
13,COc1ccc(-n2cnc3cc(Nc4nnc(C)c5ccccc45)ccc32)cc1,10
14,Cc1nnc(Nc2ccc3c(c2)ncn3-c2ccc(C(F)(F)F)cc2)c2ccccc12,1.6
15,Cc1nnc(Nc2ccc3c(c2)ncn3-c2ccccc2O)c2ccccc12,2.1
16,Cc1nnc(Nc2ccc3c(c2)ncn3C2CC2)c2ccccc12,0.9
17,Cc1nnc(Nc2ccc3c(c2)ncn3C2CCCCC2)c2ccccc12,3.3
18,Cc1nnc(Nc2ccc3c(c2)ncn3-c2ccccn2)c2ccccc12,2.2
19,Cc1nnc(Nc2ccc3c(c2)ncn3C2CCOCC2)c2ccccc12,1.6
20,Cc1nnc(Nc2ccc3c(c2)ncn3C2CCN(C)CC2)c2ccccc12,4.4
21,COc1cccc(-n2cnc3cc(Nc4nncc5ccccc45)ccc32)c1,13.7
22,COc1cccc(-n2cnc3cc(Nc4nnc(Cl)c5ccccc45)ccc32)c1,6.7
23,COc1cccc(-n2cnc3cc(Nc4nnc(OC)c5ccccc45)ccc32)c1,7.1

row,SMILES,fold change (FC)
1,COc1cccc(-n2cnc3cc(Nc4nnc(Cc5ccccc5)c5ccccc45)ccc32)c1,2
2,COc1cccc(-n2cnc3cc(Nc4nnc(-c5ccccc5)c5ccccc45)ccc32)c1,1
3,COc1cccc(-n2cnc3cc(NCCc4ccccc4)ccc32)c1,1.4
4,COc1cccc(-n2cnc3cc(NCc4ccccc4OC)ccc32)c1,1.7
5,Cn1cccc1CNc1ccc2c(c1)ncn2-c1ccccc1,1.6
6,Clc1ncccc1CNc1ccc2c(c1)ncn2-c1ccccc1,1.4
7,Brc1ccc(CNc2ccc3c(c2)ncn3-c2ccccc2)s1,3.1
8,c1ccc(-c2ccc(CNc3ccc4c(c3)ncn4-c3ccccc3)cn2)cc1,3
9,FC(F)(F)c1ccc(CNc2ccc3c(c2)ncn3-c2ccccc2)cn1,2.9
10,c1ccc(CN2CCC(CNc3ccc4c(c3)ncn4-c3ccccc3)CC2)cc1,4.3
11,COc1cccc(-n2cnc3cc(NC(=O)c4ccccn4)ccc32)c1,1.7
12,COc1ccccc1-n1cnc2cc(Nc3ccc4ccccc4c3)ccc21,3.1
13,COc1ccccc1-n1cnc2cc(Nc3ncccn3)ccc21,1.1
14,c1ccc(-n2cnc3cc(Nc4cnccn4)ccc32)cc1,2.4
15,c1ccc(-n2cnc3cc(Nc4cccnc4)ccc32)cc1,7.8
16,COc1ccccc1-n1cnc2cc(Nc3ccccn3)ccc21,1.5
17,COc1ccccc1-n1cnc2cc(Nc3ccccc3)ccc21,0.7
18,COc1cccc(Nc2ccc3c(c2)ncn3-c2ccccc2OC)c1,3.8
19,Cc1cccc(-n2cnc3cc(Nc4ccc(C)nn4)ccc32)c1,7.9
20,COc1ccccc1-n1cnc2cc(Nc3nnc(C)c4ccccc34)cnc21,2.5
21,Cc1nnc(Nc2ccc3c(ccn3-c3ccccc3)c2)c2ccccc12,2
22,Cc1nnc(Nc2ccc3c(c2)nc(N(C)C)n3-c2ccccc2)c2ccccc12,3.7
23,Cc1nnc(Nc2ccc3c(c2)nnn3-c2ccccc2)c2ccccc12,3.1

# Assay: Induction of cardiomyogenesis in mouse ESC transfected with alpha-MHC at 3 uM treated on day 2 to 4 followed by cell reseeding in normal growth media on day 6, 8 measured on day 12 by GFP reporter gene assay relative to vehicle-treated control
# Assay type: functional, Embryonic stem cell
# In short: as §2
row,SMILES,fold change (FC)
1,Cc1nnc(Nc2ccc3c(c2)ncn3-c2ccccc2)c2ccccc12,10

# Source: ChEMBL document CHEMBL3603769, “1,5-Disubstituted benzimidazoles that direct cardiomyocyte differentiation from mouse embryonic stem cells” (2015)
